In ChEMBL document CHEMBL1671756, “In vitro and in vivo antifungal susceptibilities of the Mucoralean fungus Cunninghamella” (2010):
The source made the active and inactive calls. The rule behind the calls is not given here.

Legend:
Format in all cases: functional, organism-based
[1] = system: Cunninghamella bertholletiae; test: Antifungal activity against Cunninghamella bertholletiae UTSCH 05-2275 infected in diabetic OF1 mouse assessed as decreased fungal load in kidney at 60 mg/kg, po qd administered 1 day post infection measured after 4 to 5 days relative to untreated control; parameters: dose 60 mg/kg
Summary of the method: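 Diabetic male OF1 mice (streptozocin 210 mg/kg i.p.; glucose above 250 mg/dl) were challenged i.v. with 1 × 10⁵ CFU sporangiospores. Oral once-daily dosing from day 1 for 7 days; 10 mice per group. Killed at day 5 (day 4 if moribund). About half of each organ homogenized in saline; serial 10-fold dilutions plated on PDA for 24 h at 35°C; log₁₀ CFU/g tissue.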

[2] = system: Cunninghamella bertholletiae; test: Antifungal activity against Cunninghamella bertholletiae UTHSC 05-2275 infected in diabetic OF1 mouse assessed as increase in mouse survival rate at 60 mg/kg, po qd administered 1 day after infection for 7 days relative to untreated control; parameters: dose 60 mg/kg
Summary of the method: (§1)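 Male OF1 mice made diabetic with streptozocin 210 mg/kg i.p.; blood glucose above 250 mg/dl at day 10 required. Infected i.v. via the tail vein with 1 × 10⁵ CFU sporangiospores in 0.2 ml saline. Ceftazidime 5 mg/day s.c. on days 1–7. Oral once-daily treatment from day 1 for 7 days; 10 mice per group; followed for 20 days; Kaplan-Meier mean survival time, log-rank test.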

[3] = system: Cunninghamella bertholletiae; test: Antifungal activity against Cunninghamella bertholletiae UTSCH 05-2275 infected in diabetic OF1 mouse assessed lung at 60 mg/kg, po qd administered 1 day post infection measured after 4 to 5 days relative to untreated control; parameters: dose 60 mg/kg
Summary of the method: (§2)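 Male OF1 mice (mean 30 g) made diabetic with a single i.p. dose of streptozocin 210 mg/kg; blood glucose >250 mg/dl at day 10 qualified. Ceftazidime 5 mg/day s.c. given on days 1–7. Challenge by lateral tail vein with 1 × 10⁵ CFU sporangiospores in 0.2 ml saline. Oral dosing once daily for 7 days, starting 1 day after challenge. Untreated controls. Ten mice per group.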

[4] = system: Cunninghamella bertholletiae; test: Antifungal activity against Cunninghamella bertholletiae UTSCH 05-2275 infected in diabetic OF1 mouse assessed as decreased fungal load in lung at 40 mg/kg, po qd administered 1 day post infection measured after 4 to 5 days relative to untreated control; parameters: dose 40 mg/kg; summary of the method: as §2
[5] = system: Cunninghamella bertholletiae; test: Antifungal activity against Cunninghamella bertholletiae UTHSC 05-2275 infected in neutropenic OF1 mouse assessed as decreased fungal load in brain at 40 mg/kg, po qd administered 1 day post infection measured after 4 to 5 days relative to untreated control; parameters: dose 40 mg/kg
Summary of the method: (§3)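 Neutropenic male OF1 mice (cyclophosphamide 200 mg/kg i.p. plus 5-fluorouracil 150 mg/kg i.v., day −1) were given 1 × 10⁴ CFU sporangiospores i.v. in 0.2 ml saline. Treatment from 24 h: 0.8 mg/kg i.v. or oral doses once daily; 10 mice per group. Killed at day 5 (day 4 if moribund). About half of brain, lungs and kidneys homogenized in saline; 10-fold dilutions plated on PDA for 24 h at 35°C; log₁₀ CFU/g tissue.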

[6] = system: Cunninghamella bertholletiae; test: Antifungal activity against Cunninghamella bertholletiae FMR-9598 infected in neutropenic OF1 mouse assessed as decreased fungal load in brain at 60 mg/kg, po qd administered 1 day post infection measured after 4 to 5 days relative to untreated control; parameters: dose 60 mg/kg; summary of the method: as §3
[7] = system: Cunninghamella bertholletiae; test: Antifungal activity against Cunninghamella bertholletiae UTHSC 05-2275 infected in diabetic OF1 mouse assessed as increase in mouse survival rate at 40 mg/kg, po qd administered 1 day after infection for 7 days relative to untreated control; parameters: dose 40 mg/kg; summary of the method: as §1
[8] = system: Cunninghamella bertholletiae; test: Antifungal activity against Cunninghamella bertholletiae UTHSC 06-1945 infected in neutropenic OF1 mouse assessed as decreased fungal load in brain at 60 mg/kg, po qd administered 1 day post infection measured after 4 to 5 days relative to untreated control; parameters: dose 60 mg/kg; summary of the method: as §3
[9] = system: Cunninghamella bertholletiae; test: Antifungal activity against Cunninghamella bertholletiae UTHSC 05-2275 infected in neutropenic OF1 mouse assessed as decreased fungal load in kidney at 40 mg/kg, po qd administered 1 day post infection measured after 4 to 5 days relative to untreated control; parameters: dose 40 mg/kg; summary of the method: as §3
[10] = system: Cunninghamella bertholletiae; test: Antifungal activity against Cunninghamella bertholletiae UTHSC 03-2241 infected in neutropenic OF1 mouse assessed as increase in mouse survival rate at 60 mg/kg, po qd administered 1 day after infection; parameters: dose 60 mg/kg
Summary of the method: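 Male OF1 mice, about 30 g, made neutropenic with cyclophosphamide 200 mg/kg i.p. plus 5-fluorouracil 150 mg/kg i.v. 1 day before challenge. Infected i.v. via the lateral tail vein with 1 × 10⁴ CFU of hemacytometer-counted sporangiospores in 0.2 ml saline. Ceftazidime 5 mg/day s.c. on days 1–7. Oral treatment started 24 h after challenge; 10 mice per group; checked daily for 20 days; Kaplan-Meier mean survival time, log-rank test.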

[11] = system: Cunninghamella bertholletiae; test: Antifungal activity against Cunninghamella bertholletiae UTHSC 04-2581 infected in neutropenic OF1 mouse assessed as decreased fungal load in lung at 0.8 mg/kg, iv qd administered 1 day post infection measured after 4 to 5 days relative to untreated control; parameters: dose 0.8 mg/kg; summary of the method: as §3
[12] = system: Cunninghamella bertholletiae; test: Antifungal activity against Cunninghamella bertholletiae FMR-9598 infected in neutropenic OF1 mouse assessed as decreased fungal load in lung at 0.8 mg/kg, iv qd administered 1 day post infection measured after 4 to 5 days relative to untreated control; parameters: dose 0.8 mg/kg; summary of the method: as §3
[13] = system: Cunninghamella bertholletiae; test: Antifungal activity against Cunninghamella bertholletiae UTHSC 06-1945 infected in neutropenic OF1 mouse assessed as increase in mouse survival rate at 0.8 mg/kg, iv qd administered 1 day after infection; parameters: dose 0.8 mg/kg
Summary of the method: (§4)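 Male OF1 mice (~30 g) were made neutropenic with cyclophosphamide 200 mg/kg i.p. plus 5-fluorouracil 150 mg/kg i.v. 1 day before challenge. Challenge was 1 × 10⁴ CFU sporangiospores in 0.2 ml saline via the lateral tail vein. Mice got ceftazidime 5 mg/day s.c. on days 1–7. Dosing started 24 h post-challenge for 7 days. There were 10 mice/group, observed daily for 20 days. Kaplan-Meier analysis with log-rank test.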

[14] = system: Cunninghamella bertholletiae; test: Antifungal activity against Cunninghamella bertholletiae UTHSC 04-2581 infected in neutropenic OF1 mouse assessed as increase in mouse survival rate at 0.8 mg/kg, iv qd administered 1 day after infection for 7 days relative to untreated control; parameters: dose 0.8 mg/kg; summary of the method: as §4
[15] = system: Cunninghamella bertholletiae; test: Antifungal activity against Cunninghamella bertholletiae UTHSC 05-2275 infected in neutropenic OF1 mouse assessed as increase in mouse survival rate at 0.8 mg/kg, iv qd administered 1 day after infection for 7 days relative to untreated control; parameters: dose 0.8 mg/kg; summary of the method: as §4
[16] = system: Cunninghamella bertholletiae; test: Antifungal activity against Cunninghamella bertholletiae UTHSC 05-2275 infected in diabetic OF1 mouse assessed as increase in mouse survival rate at 0.8 mg/kg, iv qd administered 1 day after infection for 7 days relative to untreated control; parameters: dose 0.8 mg/kg
Summary of the method: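 Male OF1 mice were made diabetic with streptozocin 210 mg/kg i.p. Diabetes was confirmed by blood glucose >250 mg/dl at day 10. Challenge was 1 × 10⁵ CFU in 0.2 ml saline i.v. (tail vein), with ceftazidime 5 mg/day s.c. on days 1–7. Treatment began 1 day after challenge for 7 days. There were 10 mice/group, checked daily for 20 days. Kaplan-Meier analysis with log-rank comparison.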

[17] = system: Cunninghamella bertholletiae; test: Antifungal activity against Cunninghamella bertholletiae UTHSC 04-2581 infected in neutropenic OF1 mouse assessed as decreased fungal load in kidney at 0.8 mg/kg, iv qd administered 1 day post infection measured after 4 to 5 days relative to untreated control; parameters: dose 0.8 mg/kg; summary of the method: as §3

SMILES	Activity [1]	Activity [2]	Activity [3]	Activity [4]	Activity [5]	Activity [6]	Activity [7]	Activity [8]	Activity [9]	Activity [10]	Activity [11]	Activity [12]	Activity [13]	Activity [14]	Activity [15]	Activity [16]	Activity [17]
CC[C@@H]([C@H](C)O)n1ncn(-c2ccc(N3CCN(c4ccc(OC[C@@H]5CO[C@@](Cn6cncn6)(c6ccc(F)cc6F)C5)cc4)CC3)cc2)c1=O [POSACONAZOLE]	Active	Active	Active	inactive	Active	Active	Active	Active	Active	Active	–	–	–	–	–	–	–
C[C@@H]1[C@H](O)[C@@H](C)/C=C/C=C/C=C/C=C/C=C/C=C/C=C/[C@H](O[C@@H]2O[C@H](C)[C@@H](O)[C@H](N)[C@@H]2O)C[C@@H]2O[C@](O)(C[C@@H](O)C[C@@H](O)[C@H](O)CC[C@@H](O)C[C@@H](O)CC(=O)O[C@H]1C)C[C@H](O)[C@H]2C(=O)O [AMPHOTERICIN B]	–	–	–	–	–	–	–	–	–	–	Active	Active	inactive	Active	Active	Active	Active
